ChEMBL document CHEMBL1141084, “Analogues of thiolactomycin as potential antimalarial agents” (J Med Chem, 2005)
pIC50: −log10 of the molar value.

Tests used:
[1] = test system: Trypanosoma brucei rhodesiense; experiment: Inhibitory concentration against Trypanosoma brucei rhodesiense STIB 900 upon incubation at 37 degrees C in 5% CO2 for 72 hours; type: functional, organism-based
[2] = molecular target: T1, Beta-ketoacyl-ACP-synthase III (Plasmodium falciparum) (UniProt O77078); experiment: Percent inhibition of recombinant Plasmodium falciparum beta-Ketoacyl-acyl carrier protein synthase III activity (MBP-pfKASIII) expressed in E. coli cells using [1-14C]acetyl-CoA as radioligand upon incubation at 37 degrees C for 15 minutes with compound dissolved in 2% DMSO at 10 uM; NA = no activity
T1 sequence (whole entry): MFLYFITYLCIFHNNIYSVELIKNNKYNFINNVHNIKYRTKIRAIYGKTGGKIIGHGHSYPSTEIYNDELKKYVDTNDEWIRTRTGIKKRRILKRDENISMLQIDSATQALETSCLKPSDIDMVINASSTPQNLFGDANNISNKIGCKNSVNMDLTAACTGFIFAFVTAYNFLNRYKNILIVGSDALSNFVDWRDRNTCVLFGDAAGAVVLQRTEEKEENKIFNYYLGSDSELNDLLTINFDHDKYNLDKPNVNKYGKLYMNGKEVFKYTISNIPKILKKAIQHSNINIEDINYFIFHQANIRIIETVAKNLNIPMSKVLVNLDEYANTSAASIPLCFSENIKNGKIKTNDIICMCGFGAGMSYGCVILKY
Method in brief: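 MBP-fused pfKASIII from E. coli BL21(DE3) codon+RIL, amylose-purified, 500 ng per reaction. Buffer: 100 mM NaH2PO4 pH 6.6, with 25 µM E. coli ACP prereduced with 1 mM β-mercaptoethanol (37 °C, 30 min), 1 µg E. coli FabD, 65 µM malonyl-CoA and 45 µM [1-14C]acetyl-CoA. 2% DMSO final; 37 °C, 15 min. Read-out: filter disks, TCA-washed, scintillation-counted.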

Plasmodium falciparum = experiment: In vitro inhibitory concentration against chloroquine-resistant, pyrimethamine-resistant Plasmodium falciparum K1; type: functional, organism-based
Trypanosoma cruzi = experiment: Inhibitory concentration against Trypanosoma cruzi [Tulahuen strain C2C4] in rat skeletal myoblasts upon incubation at 37 degrees C for 4 days in 5% CO2; type: functional, organism-based
Leishmania donovani = experiment: Inhibitory concentration against amastigotes of Leishmania donovani strain MHOM/ET/67/L82 upon incubation at 37 degrees C for 72 hours using alamar blue
[3] = molecular target: T1, Beta-ketoacyl-ACP-synthase III (Plasmodium falciparum); experiment: Percent inhibition of Plasmodium falciparum beta-Ketoacyl-acyl carrier protein synthase III activity (MBP-pfKASIII) expressed in E. coli cells using [1-14C]acetyl-CoA as radioligand upon incubation at 37 degrees C for 15 minutes with compound dissolved in 2% DMSO at 100 uM

SMILES | pIC50 ([1]; Trypanosoma brucei, 72 h) | inhibition [2] | pIC50 (Plasmodium falciparum; Plasmodium falciparum) | pIC50 (Trypanosoma cruzi; Trypanosoma cruzi, 96 h) | pIC50 (Leishmania donovani) | inhibition [3] | pIC50 [1] | pIC50 (Plasmodium falciparum) | pIC50 (Trypanosoma cruzi)
CCCC1=C(O)C(C)(CCCCCCO)SC1=O (stereo not given) | 4.19 | No activity | 3.80 | 4.19 | 4.06 |  |  |  | 
CCCCCCCCCCC1(C)SC(=O)C(C/C=C(/C)CCC=C(C)C)(CCC)C1=O (stereo not given) | < 3.70 | No activity | 4.11 | < 4.18 | < 4.18 |  |  |  | 
CCC1=C(O)SC(C)C1=O (stereo not given) | 3.45 | No activity | 3.63 | 3.25 |  |  |  |  | 
CCCCCCCCC1(C)SC(O)=C(CC)C1=O (stereo not given) | 3.80 | No activity | 4.27 | 3.78 |  |  |  |  | 
CCCCCCCCCCC1(C)SC(=O)C(CCC)=C1OCCCCCCO (stereo not given) | 4.19 |  | 4.51 | 4.19 | 4.44 | 5% |  |  | 
CCCC1=C(OC)C(C)SC1=O (stereo not given) | 5.05 | No activity | 4.35 | 3.44 | 4.00 |  |  |  | 
CCCCCCCCCCC1(C)NC(=O)C(C(C)=O)=C1O (stereo not given) | 5.15 | No activity | 4.20 | 3.82 | 5.52 |  |  |  | 
CCCCCCCCCCCCCCCCC1(CC)SC(O)=C(C)C1=O (stereo not given) | 3.89 |  | 4.46 | 4.31 |  | 40% |  |  | 
CC(C)=CCC1(C)SC(O)=C(C)C1=O (stereo in doubt; 1a) |  |  |  |  | 4.25 | 30% | 3.74 | < 4.02 | < 3.85
CC1=C(O)SC(C)C1=O (stereo not given) [THIOLACTONE] | < 3.20 | No activity | < 3.46 | < 3.20 |  |  |  |  | 
CCCCCCCCCCC1(C)OC(O)=C(CCCC)C1=O (stereo not given) | 4.89 |  | < 4.82 | 4.15 |  | 60% |  |  | 
C=CCOC1=C(CCC)C(=O)SC1(C)CCCCCCCCCC (stereo not given) | 4.85 | No activity | 6.00 | 4.10 | 4.18 |  |  |  | 
CCCCCCCCCCC1(C)SC(O)=C(CCCC)C1=O (stereo not given) | 5.10 |  | 4.15 | 4.11 |  | 60% |  |  | 
CCCCCCCCCCC1(CC)SC(O)=C(C)C1=O (stereo not given) | 3.82 |  | 4.19 | 4.14 |  | 15% |  |  | 
CCCCCCC1(C)SC(O)=C(CC)C1=O (stereo not given) | 4.15 |  | 4.21 | 3.71 |  | 5% |  |  | 
CC1SC(O)=C(Cc2ccccc2)C1=O (stereo not given) | 3.39 | No activity | 3.71 | < 3.39 |  |  |  |  | 
CCCCCCOCCOCCC1(C)SC(O)=C(CC)C1=O (stereo not given) | 3.92 | No activity | < 4.22 | 3.71 |  |  |  |  | 
CCCCCCCCCCC1(C)SC(=O)C(CCC)=C1OCc1ccccc1 (stereo not given) | < 3.65 | No activity | 5.40 | 4.89 | < 4.13 |  |  |  | 
CCCCCCCCCCCCCCCCC1(C)SC(O)=C(C)C1=O (stereo not given) | 4.21 |  | 4.60 | 4.55 |  | 55% |  |  | 
CCCCCCCCCCC1SC(O)=C(C)C1=O (stereo not given) | 5.22 |  | 4.14 | 3.79 |  | 30% |  |  | 
CCCCCCC1(C)SC(O)=C(C)C1=O (stereo not given) | 3.95 |  | 3.86 | 3.90 |  | 10% |  |  | 

SMILES | pIC50 ([1]; Trypanosoma brucei, 72 h) | inhibition [2] | pIC50 (Plasmodium falciparum; Plasmodium falciparum) | pIC50 (Trypanosoma cruzi; Trypanosoma cruzi, 96 h) | pIC50 (Leishmania donovani) | inhibition [3] | pIC50 [1] | pIC50 (Plasmodium falciparum) | pIC50 (Trypanosoma cruzi)
CCCCCCCCCCC1(C)SC(=O)C(CCC)=C1OCCCCCCO[Si](C)(C)C(C)(C)C (stereo not given) | 3.83 |  | 5.52 | 4.85 | 5.15 | 10% |  |  | 
CCCC1=C(O)C(C)(CCCCCCO[Si](C)(C)C(C)(C)C)SC1=O (stereo not given) | 5.70 | No activity | 4.43 | 3.82 | 6.00 |  |  |  | 
CC(C)=CCC/C(C)=C/CC1(C)SC(O)=C(C)C1=O (stereo not given) | 3.72 |  | 4.40 | 4.17 |  | 45% |  |  | 
CCCCCCCCCCCCCCCCC1(C)SC(O)=C(Cc2ccccc2)C1=O (stereo not given) | 4.49 |  | 5.15 | 4.85 | 5.70 | 50% |  |  | 
CCCCCCCCCCCCCCCCC1(C)SC(O)=C(CCC)C1=O (stereo not given) | 4.54 |  | 5.22 | 4.89 | 6.30 | 20% |  |  | 
CCCC1(C/C=C(/C)CCC=C(C)C)C(=O)SC(C)C1=O (stereo not given) | 4.26 |  | 5.05 | 4.68 | 4.92 | 90% |  |  | 
CCCCCCCCCCC1(C)OC(O)=C(CC)C1=O (stereo not given) | 4.21 |  | 4.03 | 3.84 |  |  |  |  | 
CCCCCCCCCCC1(C)SC(O)=C(CCC)C1=O (stereo not given) | 4.68 |  | 5.00 | 4.25 |  | 55% |  |  | 
CCCCCCCCCCC1(C)SC(O)=C(Cc2ccccc2)C1=O (stereo not given) | 3.88 |  | 4.30 | 4.19 |  | 70% |  |  | 
CCCCCCCCCCCCCCCCC1(C)SC(O)=C(CC)C1=O (stereo not given) | 4.33 |  | 4.72 | 4.37 |  | 65% |  |  | 
C=CCC1(CCC)C(=O)SC(C)(CCCCCCCCCC)C1=O (stereo not given) | 5.05 | No activity | 4.72 | 4.33 | 4.09 |  |  |  | 
C=CCOC1=C(C)C(=O)SC1(C)CCCCCCCCCC (stereo not given) | 3.78 |  | 5.22 | 4.52 |  | 5% |  |  | 
CCC1=C(O)OC(C)C1=O (stereo not given) | < 3.20 |  | < 3.45 | < 3.20 |  |  |  |  | 
C=CCC1(C)C(=O)SC(C)(CCCCCCCCCC)C1=O (stereo not given) | 3.80 |  | 4.59 | 4.26 |  | 5% |  |  | 
CCCCCCCCCCC1(C)SC(O)=C(CC)C1=O (stereo not given) | 4.01 |  | 4.82 | 4.27 |  | 40% |  |  | 
CCCCCCCCC1(C)SC(O)=C(C)C1=O (stereo not given) | 3.71 |  | 3.82 | < 3.46 |  | 10% |  |  | 
CCCCCCCCCCC1(C)SC(O)=C(C)C1=O (stereo not given) | 3.77 |  | 4.44 | 4.17 |  | 30% |  |  | 
CCCCCCC1(C)OC(O)=C(C)C1=O (stereo not given) | 3.61 | No activity | 3.65 | < 3.37 |  |  |  |  | 
CCCC1=C(O)SC(C)C1=O (stereo not given) | 3.54 | No activity | < 3.54 | < 3.28 |  |  |  |  | 
CCC1SC(O)=C(C)C1=O (stereo not given) | < 3.25 | No activity | < 3.50 | < 3.25 |  |  |  |  | 
C=CCC1(C)C(=O)SC(C)C1=O (stereo not given) | 4.10 | No activity | 4.21 | < 3.31 |  |  |  |  | 
